According to ChEMBL document CHEMBL3856209, “Novel pyrazolopyridine derivatives as potential angiogenesis inhibitors: Synthesis, biological evaluation and transcriptome-based mechanistic analysis” (Eur J Med Chem, 2016):
The source made the active and inactive calls.

Tests used:
[1] = system: HUVEC; test: Effect on SIVA1 gene expression in serum-starved HUVEC after 24 hrs by microarray analysis relative to control; assay type: functional, Homo sapiens
[2] = system: HUVEC; test: Effect on SLC30A7 gene expression in serum-starved HUVEC after 24 hrs by microarray analysis relative to control; assay type: functional, Homo sapiens
[3] = system: HUVEC; test: Effect on NR2F1 gene expression in serum-starved HUVEC after 6 hrs by microarray analysis relative to control; assay type: functional, Homo sapiens
Summary of the method: (§1)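 Serum-starved confluent HUVEC (pooled from 3–5 donors, passage ≤4) were treated with 2 μM compound or vehicle in 2.5% FBS for 6 h or 24 h, and total RNA was isolated. Hybridization was on Illumina Human-HT12. Data were processed with bgAdjust, vst and rsn normalization. Changes versus DMSO were called by moderated paired t-test at p < 0.05 and |log2 fold change| > 0.5.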

[4] = system: HUVEC; test: Effect on EMCN gene expression in serum-starved HUVEC after 6 hrs by microarray analysis relative to control; assay type: functional, Homo sapiens
Summary of the method: (§2)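 Confluent serum-starved HUVEC (primary, pooled from 3–5 donors, passage ≤4) treated with 2 μM compound or DMSO vehicle in 2.5% FBS for 6 h or 24 h. Total RNA hybridized to Illumina Human-HT12 arrays, background-corrected, vst-transformed and rsn-normalized. Differential expression versus DMSO by moderated paired t-test (p < 0.05, |log2 fold change| > 0.5).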

[5] = system: HUVEC; test: Effect on RDH11 gene expression in serum-starved HUVEC after 24 hrs by microarray analysis relative to control; assay type: functional, Homo sapiens
[6] = system: HUVEC; test: Effect on FUCA1 gene expression in serum-starved HUVEC after 24 hrs by microarray analysis relative to control; assay type: functional, Homo sapiens; summary of the method: as §2
[7] = Downregulation of UBE2C gene expression in serum-starved HUVEC at 2 uM after 24 hrs by qRT-PCR analysis; assay type: functional, cell-based; conditions: Homo sapiens
Summary of the method: (§3)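 Serum-starved confluent HUVEC treated with 2 μM compound or vehicle in 2.5% FBS for 24 h. Total RNA isolated and qRT-PCR run in triplicate (95 °C 5 min; 40 cycles of 95 °C 5 s, 58 °C 20 s, 72 °C 5 s), normalized to RPS18S. Fold change vs control, n = 3.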

[8] = Downregulation of HMOX1 gene expression in serum-starved HUVEC at 2 uM after 24 hrs by qRT-PCR analysis; assay type: functional, cell-based; conditions: Homo sapiens; summary of the method: as §3
[9] = system: HUVEC; test: Effect on HLA-DMA gene expression in serum-starved HUVEC after 24 hrs by microarray analysis relative to control; assay type: functional, Homo sapiens
[10] = system: HUVEC; test: Effect on ACAT2 gene expression in serum-starved HUVEC after 24 hrs by microarray analysis relative to control; assay type: functional, Homo sapiens
Summary of the method: (§4)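 Serum-starved confluent HUVEC treated with 2 μM compound or DMSO in 2.5% FBS for 6 h or 24 h; RNA hybridized to Illumina Human-HT12 arrays. Data background-corrected, vst-transformed and rsn-normalized. Differential probes called by moderated paired t-test (limma) at p < 0.05 and log2 fold change >|0.5| vs DMSO.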

[11] = system: HUVEC; test: Effect on ANGPT2 gene expression in serum-starved HUVEC after 24 hrs by microarray analysis relative to control; assay type: functional, Homo sapiens
Summary of the method: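 Serum-starved confluent HUVEC (primary, pooled from 3–5 donors, passage ≤4) treated with 2 μM test compound or DMSO vehicle (working dilutions ≤0.1% v/v) in presence of 2.5% FBS for 6 h or 24 h; total RNA hybridized to Illumina Human-HT12 arrays; background correction, vst, rsn normalization; moderated paired t-test versus DMSO, thresholds p < 0.05 and log2 fold change >|0.5|.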

[12] = system: HUVEC; test: Effect on ITGA10 gene expression in serum-starved HUVEC after 24 hrs by microarray analysis relative to control; assay type: functional, Homo sapiens
Summary of the method: (§5)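 Confluent, serum-starved HUVEC (pooled from 3–5 donors, passage ≤4) treated with 2 μM compound or vehicle with 2.5% FBS for 6 h or 24 h. Total RNA hybridized to Illumina Human-HT12 arrays. Data were background-corrected, vst-transformed and rsn-normalized. Hits called by moderated paired t-test versus DMSO-treated cells, p < 0.05 and log2 fold change >|0.5|.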

[13] = system: HUVEC; test: Effect on ITGB2 gene expression in serum-starved HUVEC after 6 hrs by microarray analysis relative to control; assay type: functional, Homo sapiens
[14] = system: HUVEC; test: Effect on CD46 gene expression in serum-starved HUVEC after 6 hrs by microarray analysis relative to control; assay type: functional, Homo sapiens; summary of the method: as §4
[15] = system: HUVEC; test: Effect on EMCN gene expression in serum-starved HUVEC after 24 hrs by microarray analysis relative to control; assay type: functional, Homo sapiens; summary of the method: as §2
[16] = system: HUVEC; test: Effect on KCNAB1 gene expression in serum-starved HUVEC after 6 hrs by microarray analysis relative to control; assay type: functional, Homo sapiens; summary of the method: as §5
[17] = system: HUVEC; test: Effect on ANTXR1 gene expression in serum-starved HUVEC after 6 hrs by microarray analysis relative to control; assay type: functional, Homo sapiens; summary of the method: as §4
[18] = system: HUVEC; test: Effect on TYMP gene expression in serum-starved HUVEC after 6 hrs by microarray analysis relative to control; assay type: functional, Homo sapiens
[19] = system: HUVEC; test: Effect on UACA gene expression in serum-starved HUVEC after 6 hrs by microarray analysis relative to control; assay type: functional, Homo sapiens
[20] = system: HUVEC; test: Effect on HLA-DRB4 gene expression in serum-starved HUVEC after 24 hrs by microarray analysis relative to control; assay type: functional, Homo sapiens
[21] = system: HUVEC; test: Effect on DKK1 gene expression in serum-starved HUVEC after 6 hrs by microarray analysis relative to control; assay type: functional, Homo sapiens; summary of the method: as §2
[22] = system: HUVEC; test: Effect on TRIP13 gene expression in serum-starved HUVEC after 6 hrs by microarray analysis relative to control; assay type: functional, Homo sapiens
[23] = system: HUVEC; test: Effect on SMC4 gene expression in serum-starved HUVEC after 6 hrs by microarray analysis relative to control; assay type: functional, Homo sapiens
[24] = system: HUVEC; test: Effect on LDLR gene expression in serum-starved HUVEC after 6 hrs by microarray analysis relative to control; assay type: functional, Homo sapiens; summary of the method: as §1
[25] = system: HUVEC; test: Effect on HLA-B gene expression in serum-starved HUVEC after 24 hrs by microarray analysis relative to control; assay type: functional, Homo sapiens; summary of the method: as §5
[26] = system: HUVEC; test: Effect on GLIPR1 gene expression in serum-starved HUVEC after 6 hrs by microarray analysis relative to control; assay type: functional, Homo sapiens; summary of the method: as §5
[27] = system: HUVEC; test: Effect on SMC4 gene expression in serum-starved HUVEC after 24 hrs by microarray analysis relative to control; assay type: functional, Homo sapiens
[28] = system: HUVEC; test: Effect on CMTM7 gene expression in serum-starved HUVEC after 24 hrs by microarray analysis relative to control; assay type: functional, Homo sapiens; summary of the method: as §2
[29] = system: HUVEC; test: Effect on ATP1B1 gene expression in serum-starved HUVEC after 6 hrs by microarray analysis relative to control; assay type: functional, Homo sapiens; summary of the method: as §4
[30] = system: HUVEC; test: Effect on HLA-DRB4 gene expression in serum-starved HUVEC after 6 hrs by microarray analysis relative to control; assay type: functional, Homo sapiens; summary of the method: as §5
[31] = system: HUVEC; test: Effect on BHLHE40 gene expression in serum-starved HUVEC after 6 hrs by microarray analysis relative to control; assay type: functional, Homo sapiens; summary of the method: as §4
[32] = system: HUVEC; test: Effect on HJURP gene expression in serum-starved HUVEC after 24 hrs by microarray analysis relative to control; assay type: functional, Homo sapiens; summary of the method: as §5
[33] = system: HUVEC; test: Effect on GINS2 gene expression in serum-starved HUVEC after 24 hrs by microarray analysis relative to control; assay type: functional, Homo sapiens; summary of the method: as §5
[34] = system: HUVEC; test: Effect on RNA5S9 gene expression in serum-starved HUVEC after 24 hrs by microarray analysis relative to control; assay type: functional, Homo sapiens
[35] = system: HUVEC; test: Effect on LSS gene expression in serum-starved HUVEC after 6 hrs by microarray analysis relative to control; assay type: functional, Homo sapiens

COc1ccc(Cn2nc(-c3ccccc3)c3cc(Cl)nc(N4CCNCC4)c32)cc1
log2FC [1]: -0.5225 | log2FC [2]: 0.0778

COc1ccc(Cn2nc(-c3ccccc3)c3cc(Nc4ccc(N5CCN(C)CC5)cc4)nc(N4CCN(C)CC4)c32)cc1
log2FC [3]: -0.2125 | fold change (FC) [4]: 0.2035 | log2FC [5]: 0.6682 | fold change (FC) [6]: -1.0254 | Activity [7]: Active | Activity [8]: Active | fold change (FC) [9]: -0.8514 | log2FC [10]: 1.8135 | fold change (FC) [11]: 0.5736 | log2FC [12]: 0.5991 | fold change (FC) [13]: 1.3289 | fold change (FC) [14]: 0.3593 | fold change (FC) [15]: 0.5299 | fold change (FC) [16]: 0.0717 | fold change (FC) [17]: 0.1452 | log2FC [18]: 0.5089 | fold change (FC) [19]: 0.2427 | log2FC [20]: -0.7509 | fold change (FC) [21]: 0.1994 | log2FC [22]: -0.1432 | fold change (FC) [23]: 0.0208 | fold change (FC) [24]: 0.9404 | log2FC [25]: -0.5811 | fold change (FC) [26]: 0.1533 | log2FC [27]: -0.5117 | fold change (FC) [28]: 0.5435 | fold change (FC) [29]: 0.237 | fold change (FC) [30]: 0.3506 | fold change (FC) [31]: 0.7182 | log2FC [32]: -0.6338 | log2FC [33]: -0.5372 | log2FC [34]: 0.0013 | fold change (FC) [35]: 0.4912
